The subject of series [1] is HT-29. The experiment in a line: Cell cycle arrest in human HT-29 cells assessed as accumulation of cells at G1 phase at 350 nM after 24 hrs by propidium iodide staining-based flow cytometric analysis (reference value: 75.1 +/- 1.1%). The series is classed as functional.
The test system of series [2] is HT-29. The experiment in a line: Cell cycle arrest in human HT-29 cells assessed as accumulation of cells at S phase at 250 nM after 24 hrs by propidium iodide staining-based flow cytometric analysis (reference value: 12.3 +/- 0.4%). The series is classed as functional.
For series [3], the system named is HT-29. The experiment in a line: Cell cycle arrest in human HT-29 cells assessed as accumulation of cells at G1 phase at 100 nM after 24 hrs by propidium iodide staining-based flow cytometric analysis (reference value: 75.1 +/- 1.1%). In kind it is functional.
In series [4] the test system is HT-29. The series can be described thus: Cell cycle arrest in human HT-29 cells assessed as accumulation of cells at S phase at 350 nM after 24 hrs by propidium iodide staining-based flow cytometric analysis (reference value: 12.3 +/- 0.4%). The series is classed as functional.
In series [5] the target is Tubulin (Sus scrofa) (UniProt P02554+P02550). The series can be described thus: Inhibition of porcine brain tubulin polymerization at 10 uM after 2 hrs relative to control. Summed up:
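In a brief single-concentration run, purified tubulin polymerization was measured at 10 µM and expressed as percent of vehicle-treated controls.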

Series [6] has as its system A2780. The experiment in a line: Antiproliferative activity against human A2780 cells after 72 hrs by SRB assay. The series is classed as functional, cell-based. The settings on record: A2780, 72 h. Summed up:
(§1)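 Ovarian A2780 and cisplatin-resistant A2780cis cells were exposed for 72 h and stained with SRB. IC50 comes from dose-response curves, as means±SD of three independent experiments. Final DMSO was below 1%, with matched vehicle controls.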

Series [7] relates to HT-29. The series can be described thus: Cell cycle arrest in human HT-29 cells assessed as accumulation of cells at G2/M phase at 350 nM after 24 hrs by propidium iodide staining-based flow cytometric analysis (reference value: 11.4 +/- 1.4%). In kind it is functional.
Series [8] has as its system 518A2. The series can be described thus: Antiproliferative activity against human 518A2 cells after 72 hrs by MTT assay. In kind it is functional, cell-based. Particulars: for IC50: 518A2, 72 h. Summed up: (§2)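 MTT read-out after 72 h of continuous exposure. Viability is expressed as percentage of viable cells relative to untreated controls. IC50 comes from dose-response curves. Values are means±SD of four independent experiments (two for some entries). DMSO was below 1%, with vehicle controls at equal DMSO. Precipitation was excluded spectrometrically and microscopically.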

The nature of series [9]: Antiproliferative activity against human A2780cis cells after 72 hrs by SRB assay. The series is classed as functional, cell-based. Summed up: as §1
Series [10] relates to HT-29. The experiment in a line: Cell cycle arrest in human HT-29 cells assessed as accumulation of cells at G2/M phase at 250 nM after 24 hrs by propidium iodide staining-based flow cytometric analysis (reference value: 11.4 +/- 1.4%). In kind it is functional.
The subject of series [11] is HT-29. The series can be described thus: Cell cycle arrest in human HT-29 cells assessed as accumulation of cells at sub G1 phase at 350 nM after 24 hrs by propidium iodide staining-based flow cytometric analysis (reference value: 1.2 +/- 0.3%). In kind it is functional.
For series [12], the system named is HT-29. The series can be described thus: Cell cycle arrest in human HT-29 cells assessed as accumulation of cells at G1 phase at 250 nM after 24 hrs by propidium iodide staining-based flow cytometric analysis (reference value: 75.1 +/- 1.1%). In kind it is functional.
Series [13] has as its system HT-29. The series can be described thus: Cell cycle arrest in human HT-29 cells assessed as accumulation of cells at sub G1 phase at 250 nM after 24 hrs by propidium iodide staining-based flow cytometric analysis (reference value: 1.2 +/- 0.3%). The series is classed as functional.
For series [14], the system named is HT-29. The series can be described thus: Antiproliferative activity against human HT-29 cells after 72 hrs by MTT assay. The series is classed as functional, cell-based. Particulars: HT-29, 72 h. Summed up:
as §2

The subject of series [15] is HT-29. The series can be described thus: Cell cycle arrest in human HT-29 cells assessed as accumulation of cells at sub G1 phase at 100 nM after 24 hrs by propidium iodide staining-based flow cytometric analysis (reference value: 1.2 +/- 0.3%). The series is classed as functional.
In series [16] the test system is HT-29. The experiment in a line: Cell cycle arrest in human HT-29 cells assessed as accumulation of cells at G2/M phase at 100 nM after 24 hrs by propidium iodide staining-based flow cytometric analysis (reference value: 11.4 +/- 1.4%). In kind it is functional.
Series [17] has as its system HT-29. The series can be described thus: Cell cycle arrest in human HT-29 cells assessed as accumulation of cells at S phase at 100 nM after 24 hrs by propidium iodide staining-based flow cytometric analysis (reference value: 12.3 +/- 0.4%). The series is classed as functional.
Series [18] has as its system 518A2. The experiment in a line: Induction of cell cycle arrest in human 518A2 cells. The series is classed as functional, cell-based.
Series [19] deals with HT-29. The experiment in a line: Cell cycle arrest in human HT-29 cells assessed as accumulation of cells at G2/M phase after 24 hrs by propidium iodide staining-based flow cytometric analysis. In kind it is functional.
The subject of series [20] is Chorioallantoic membrane. The experiment in a line: Antiangiogenic activity in Leghorn chicken embryo chorioallantoic membrane assessed as disruption of smaller blood vessels at 5 nmol after 6 hrs by light microscopic analysis. The series is classed as functional, tissue-based. The settings on record: Gallus gallus. Summed up:
(§3)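 Fertilized chicken eggs, CAM assay. Compound was applied topically into a small silicon foil ring placed on the CAM. The membrane and its extraembryonal blood vessels were monitored over 24 h, with observations at 6 h and 24 h post application.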

Series [21] has as its system PANC-1. The experiment in a line: Antiproliferative activity against human PANC1 cells after 72 hrs by MTT assay. In kind it is functional, cell-based. The settings on record: PANC-1, 72 h. Summed up: as §2
The test system of series [22] is Chorioallantoic membrane. The experiment in a line: Antiangiogenic activity in Leghorn chicken embryo chorioallantoic membrane assessed as reduction in diameter of main blood vessel at 5 nmol after 24 hrs by light microscopic analysis. The series is classed as functional, tissue-based. The settings on record: Gallus gallus. Summed up: as §3
Series [23] in a line: Antiproliferative activity against human MCF7/Topo cells after 72 hrs by MTT assay. In kind it is functional, cell-based. Summed up:
as §2

The test system of series [24] is 518A2. The series can be described thus: Induction of apoptosis in human 518A2 cells assessed as accumulation at subG1 phase. The series is classed as functional, cell-based.
Series [25] relates to Chorioallantoic membrane. The series can be described thus: Antiangiogenic activity in Leghorn chicken embryo chorioallantoic membrane assessed as induction of hemorrhages at 5 nmol after 24 hrs by light microscopic analysis. The series is classed as functional, tissue-based. Particulars: Gallus gallus. Summed up:
as §3

Series [26] concerns DLD-1. The experiment in a line: Antiproliferative activity against human DLD1 cells after 72 hrs by MTT assay. The settings on record: DLD-1, 72 h. The series is classed as functional, cell-based. Summed up:
as §2

Series [27] has as its system EA.hy 926. The series can be described thus: Antiproliferative activity against human EAhy926 cells after 72 hrs by MTT assay. The series is classed as functional, cell-based. The settings on record: EA.hy 926, 72 h. Summed up:
as §2

Series [28] has as its system Chorioallantoic membrane. The series can be described thus: Antiangiogenic activity in Leghorn chicken embryo chorioallantoic membrane assessed as disruption of smaller blood vessels at 5 nmol after 24 hrs by light microscopic analysis. In kind it is functional, tissue-based. Particulars: Gallus gallus. Summed up:
as §3

Series [29] has as its system Chorioallantoic membrane. The experiment in a line: Antiangiogenic activity in Leghorn chicken embryo chorioallantoic membrane assessed as induction of hemorrhages at 5 nmol after 6 hrs by light microscopic analysis. The series is classed as functional, tissue-based. Particulars: Gallus gallus. Summed up:
as §3

The subject of series [30] is Chorioallantoic membrane. The series can be described thus: Antiangiogenic activity in Leghorn chicken embryo chorioallantoic membrane assessed as reduction in blood vessel area at 5 nmol after 6 hrs by light microscopic analysis relative to control. The series is classed as functional, tissue-based. Further details: scale not given: the % may be the effect or the level left. The settings on record: Gallus gallus. Summed up: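 The CAM assay was run with topical application into a silicon foil ring atop the CAM of fertilized chicken eggs. Area covered by blood vessels was quantified by fractal analysis relative to control.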

For series [31], the system named is HCT-116. The series can be described thus: Antiproliferative activity against human HCT116 cells after 72 hrs by MTT assay. In kind it is functional, cell-based. Particulars: HCT-116, 72 h. Summed up:
as §2

A short description of series [32]: Antiproliferative activity against human KB-V1/Vbl cells after 72 hrs by MTT assay. The series is classed as functional, cell-based. Summed up: as §2
Series [33] has as its system Chorioallantoic membrane. The experiment in a line: Antiangiogenic activity in Leghorn chicken embryo chorioallantoic membrane assessed as effect on blood vessel length at 5 nmol after 6 hrs by light microscopic analysis. In kind it is functional, tissue-based. The settings on record: Gallus gallus. Summed up: as §3
Series [34] in a line: Solubility in tween80/ethanol (1:1) solution. The series is classed as physicochemical.

The source made the active and inactive calls. No cut-off for these calls is given here.

Tubulin (Sus scrofa), sequence (P02550 whole entry, looked up): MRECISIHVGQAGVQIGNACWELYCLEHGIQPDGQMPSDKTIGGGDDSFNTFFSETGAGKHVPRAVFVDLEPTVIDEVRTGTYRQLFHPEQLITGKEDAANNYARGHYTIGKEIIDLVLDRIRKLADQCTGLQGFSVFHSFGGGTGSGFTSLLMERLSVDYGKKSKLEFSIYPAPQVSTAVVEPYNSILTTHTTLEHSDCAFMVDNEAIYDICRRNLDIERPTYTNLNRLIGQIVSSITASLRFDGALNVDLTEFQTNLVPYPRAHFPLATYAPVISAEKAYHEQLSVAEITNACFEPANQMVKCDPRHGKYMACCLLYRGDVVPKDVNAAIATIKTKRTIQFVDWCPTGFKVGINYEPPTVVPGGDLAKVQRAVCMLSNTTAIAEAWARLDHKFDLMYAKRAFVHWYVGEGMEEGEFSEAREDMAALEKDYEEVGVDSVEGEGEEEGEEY
Tubulin (Sus scrofa), sequence (P02554 whole entry, looked up): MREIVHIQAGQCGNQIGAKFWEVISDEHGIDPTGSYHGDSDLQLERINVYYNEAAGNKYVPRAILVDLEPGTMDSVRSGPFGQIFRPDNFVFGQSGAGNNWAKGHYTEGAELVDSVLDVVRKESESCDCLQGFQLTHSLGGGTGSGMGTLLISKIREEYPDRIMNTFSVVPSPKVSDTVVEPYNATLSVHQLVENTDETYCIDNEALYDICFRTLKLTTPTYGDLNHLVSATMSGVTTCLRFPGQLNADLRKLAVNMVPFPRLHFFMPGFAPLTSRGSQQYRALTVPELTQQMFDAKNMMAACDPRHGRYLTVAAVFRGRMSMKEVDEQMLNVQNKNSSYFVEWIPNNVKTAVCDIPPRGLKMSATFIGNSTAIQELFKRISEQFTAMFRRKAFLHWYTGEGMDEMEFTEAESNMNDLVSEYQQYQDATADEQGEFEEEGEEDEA

With `N#CC1=C(N)Oc2c(ccc3ccccc23)C1c1ccc(Cl)c(F)c1` (stereo not drawn), the Activity in series [1] is 21%; in [2], 9.4%; in series [3] it was 56%; in [4] it was 14.9%; in series [7], 34%; in series [8], “Dose-dependent effect”. For the same compound, the Activity was found to be 50.4% in series [10]; 27% in series [11]; 15.4% in series [12]; 25% in series [13]; 9.3% in series [15]; 20.5% in series [16]. In [17], the Activity was determined as 14.7%. This compound gave an inhibition in [5] of 44.1%. For the same compound, the IC50 in series [6] came out at 48.5 nM; in [8], 425 nM; in series [9], 57.3 nM; in [14], 172 nM.
For `N#CC1=C(N)Oc2c(cc(Cl)c3ccccc23)C1c1cccc([N+](=O)[O-])c1` (stereo not drawn), the outcome in [18], in series [25], in [28] and in [33] was inactive. In addition, the Activity in series [1] was 14.8%; in series [2], 11.3%; in [3], 55.8%; in series [4], 5.2%; in series [19], “Dose-dependent effect”; in [7] it was 73.5%. For the same compound, the Activity result in series [8] was “Dose-dependent effect”; in series [10] it was 17.7%; in series [11], 6.6%; in series [12], 53.5%; in [13] it was 17.6%; in [15], 2%. The Activity came to 18.6% in series [16], 74% in [30] and 23.6% in series [17]. In addition, the result in series [20], in series [22], in series [24] and in series [29] was Active. The IC50 is 61.1 nM in series [6]; 225 nM in series [8]; 65.9 nM in series [21]; 46 nM in series [9]; 88.5 nM in series [23]; 22.3 nM in series [26]. Moreover, the IC50 in series [27] turned out to be 90.8 nM; in series [14] it was 209 nM; in [31], 112 nM; in [32], 73.3 nM.
Consider `COc1c(Cl)cc(C2C(C#N)=C(N)Oc3c2ccc2ccccc32)cc1Cl` (stereo not drawn), for which the IC50 in series [6] was 16.7 nM; in series [8], 44.6 nM; in series [21], 27.9 nM; in [9] it was 19.2 nM; in series [23], 29.9 nM; in series [26], 59 nM. In addition, the IC50 came out at 32.6 nM in [27], 103 nM in [14], 69.2 nM in [31] and 30.2 nM in series [32]. In addition, the Activity entry in series [8] is “Dose-dependent effect”. In addition, the solubility result in [34] is “Insoluble”.
